Assay results gathered from unrelated publications.
Protocols differ between the studies behind these lines. pIC50: −log10 of the molar value.
Ephx2: Bifunctional epoxide hydrolase 2 (Ephx2, Rattus norvegicus, UniProt P80299)
PDE3A: cGMP-inhibited 3',5'-cyclic phosphodiesterase 3A (PDE3A, Homo sapiens, UniProt Q14432)
MAPK14: Mitogen-activated protein kinase 14 (MAPK14, Homo sapiens, UniProt Q16539)
LRRK2: Leucine-rich repeat serine/threonine-protein kinase 2 (LRRK2, Homo sapiens, UniProt Q5S007)

SMILES | target | read-out | action | technique | pIC50
CC(O)C(C)C(=O)N1CCC(NC(=O)Nc2ccc(OC(F)(F)F)c(F)c2)CC1 (stereo not drawn) | Ephx2 | enzyme activity | inhibitor |  | 8.37
COCCOCOc1ccc(C(=O)/C=C/c2ccc(C(=O)O)cc2)cc1C12CC3CC(CC(C3)C1)C2 | Inhibitor of nuclear factor kappa-B kinase subunit beta (IKBKB, Homo sapiens, UniProt O14920) | enzyme activity | inhibitor | TR-FRET | 4.78
CC(C)C[C@H](NC(=O)[C@H]1O[C@@H]1C(=O)O)C(=O)NCCCCN=C(N)N | Dipeptidyl peptidase 1 (CTSC, Homo sapiens, UniProt P53634) | enzyme activity | inhibitor |  | 6.13
N#Cc1ccc(COc2cccc(C3CCN(Cc4nc5ccc(C(=O)O)cc5n4C[C@@H]4CCO4)CC3)n2)c(F)c1 | PDE3A | enzyme activity | inhibitor |  | 5.64
Cc1ccc(NC(=O)c2cccc(N(C)C)c2)cc1NC(=O)c1ccc(O)cc1 | MAPK14 | enzyme activity | inhibitor | ADP detection | 6.52
CNC(=O)c1cc2c(Oc3ccc(NC(=O)C4(C(=O)Nc5ccc(F)cc5)CC4)cc3)ccnc2cc1OC | Macrophage-stimulating protein receptor (MST1R, Homo sapiens, UniProt Q04912) | enzyme activity | inhibitor | radiometric | 7.37
CCCC[C@H](NC(=O)[C@H](C)c1c(C)[nH]c2ccc(O)cc12)c1ncc(-c2cc3ccccc3nc2OC)[nH]1 | Prostaglandin E2 receptor EP3 subtype (PTGER3, Homo sapiens, UniProt P43115) | enzyme activity |  |  | 5.06
Cc1cnc(-c2ccc(-c3ccc(NC(=O)Nc4c(F)cc(F)cc4F)cc3F)c3c2C(=O)NC3)[nH]1 | LRRK2 | enzyme activity | inhibitor |  | 7.87
CC(C)(C)n1nc(-c2cnc3cc(OC4CC4)ccc3c2)c(C(N)=O)c1N | Death-associated protein kinase 3 (DAPK3, Homo sapiens, UniProt O43293) | cell-free assay |  |  | < 5.00
COc1cc2c(cc1OC)-c1c/c(=N\c3c(C)cc(C)cc3C)n(C)c(=O)n1CC2 | PDE3A | enzyme activity | inhibitor | FP | 10.17
CN1CCN(c2ccc(Nc3ncc4cc(C#N)c(=O)n(C5CCCC5)c4n3)cc2)CC1 | Casein kinase I isoform epsilon (CSNK1E, Homo sapiens, UniProt P49674) | enzyme activity | inhibitor |  | 5.26
CC1=CC[C@@H](C(C)(C)O)CC1 | Urease subunit beta (ureB, Helicobacter pylori, UniProt P69996) | enzyme activity in cells | inhibitor | absorbance | 5.03
O=C(/C=C/c1ccc(O)c(O)c1)O[C@H](Cc1ccc(O)c(O)c1)C(=O)O | LRRK2 | enzyme activity | inhibitor | radiometric | 5.73
COc1ccc2c(Oc3ccc4c(C(=O)Nc5ccccc5N)cccc4c3)ccnc2c1 | MAPK14 | enzyme activity | inhibitor |  | < 6.30
CC(C)(C)n1nc(-c2ccc3nc(OC4CC4)ccc3c2)c(C(N)=O)c1N | MAPK14 | cell-free assay |  |  | < 5.00
CCCCCCOC(=O)c1ccccc1C(=O)c1ccc(N(CC)CC)cc1O | Estrogen receptor (ESR1, Homo sapiens, UniProt P03372) | reporter gene | antagonist |  | 5.32
CCOCc1nc(O)c(-c2nnc(Cc3ccc(Cl)cn3)o2)c(O)c1-c1c(OC)cccc1OC | Alpha-2C adrenergic receptor (ADRA2C, Homo sapiens, UniProt P18825) | ligand displacement |  | radioligand | < 4.52
COc1ccc(C2=NN(C3CCCCCC3)C(=O)[C@@H]3CC=CC[C@H]23)cc1-c1ccc(C(N)=O)cc1 (relative stereo) | PDE3A | enzyme activity | inhibitor |  | 5.10
N#C/C(=C\c1ccc(O)c(O)c1)C(=O)OC/C=C/c1ccccc1 | LRRK2 | enzyme activity | inhibitor | radiometric | 6.21
C[C@@H]1Cc2ccccc2N1C(=O)NCCCCN(C)[C@@H]1Cc2cccc3[nH]c(=O)n(c23)C1 | 5-hydroxytryptamine receptor 1A (HTR1A, Homo sapiens, UniProt P08908) | ligand displacement |  | radioligand | 7.45
CCC(C)(O)C(=O)N1CCC(NC(=O)Nc2ccc(OC(F)(F)F)c(F)c2)CC1 (stereo not drawn) | Ephx2 | enzyme activity | inhibitor |  | 7.97
